# Experimental data pooled from the literature.
# Lines come from different studies, so protocols differ.
# Target: Dual specificity tyrosine-phosphorylation-regulated kinase 3 (DYRK3, Homo sapiens, UniProt O43781)
SMILES,test,conditions,endpoint,value
O=C(O)c1ccc2c(c1)nc(Nc1cccc(F)c1)c1ncncc12,"enzyme activity, inhibitor, radiometric",1 µM,remaining activity,9%
Cn1cnc(Br)c1C1=CN(c2ncnc3[nH]cnc23)CCS1,"enzyme activity, inhibitor, radiometric",2 µM,inhibition,98%
O=C1NC(=O)c2cc(Nc3ccc(F)cc3)c(Nc3ccc(F)cc3)cc21,cell-free assay,0.5 µM,remaining signal,97.1%
COc1cc(-c2cc(-c3ccc(N4CCNCC4)cc3)cnc2C)cc(OC)c1OC,"enzyme activity, inhibitor",1 µM,inhibition,1%
CN(c1ncccc1CNc1nc(Nc2ccc3c(c2)CC(=O)N3)ncc1C(F)(F)F)S(C)(=O)=O,"enzyme activity, inhibitor",1 µM,inhibition,66.8%
COc1cc(/C=C/C(=O)CC(=O)/C=C/c2ccc(O)c(OC)c2)ccc1O,"enzyme activity, inhibitor",1 µM,activity vs control,11%
COc1cc2ncnc(Nc3ccc(Oc4ccccc4)cc3C)c2cc1OC,"enzyme activity, inhibitor",1 µM,inhibition,1%
O=C(O)c1ccc2c(c1)nc(NCCc1cccc(F)c1)c1ncncc12,"enzyme activity, inhibitor, radiometric",1 µM,remaining activity,17%
N#CCCc1ccc2c(c1)-c1[nH]c3ccc([N+](=O)[O-])cc3c1CC(=O)N2,cell-free assay,0.5 µM,remaining signal,97.6%
O=C(O)c1ccc2c(c1)nc(NCc1ccccc1)c1ncncc12,"enzyme activity, inhibitor, radiometric",1 µM,remaining activity,31%
Nc1nc(Nc2ccccc2)sc1C(=O)c1c(F)cccc1F,"enzyme activity, inhibitor",10 µM,remaining activity,83%
O=C(O)c1ccc2c(c1)nc(NCCc1cccc(F)c1)c1ccncc12,"enzyme activity, inhibitor, radiometric",1 µM,remaining activity,7%
Oc1cccc(-c2nc(N3CCOCC3)c3oc4ncccc4c3n2)c1,"enzyme activity, inhibitor",10 µM,remaining activity,64%
